Consider 5 molecules from ChEMBL document CHEMBL1159094, “New iodinated quinoline-2-carboxamides for SPECT imaging of the translocator protein” (Bioorg Med Chem Lett, 2010).

Each structure is given as a SMILES string.

Series [1] concerns the target Translocator protein (Rattus norvegicus, UniProt P16257). Description: Displacement of [3H]PK11195 from TSPO in Sprague-Dawley rat brain homogenates by liquid scintillation counting. The format is tissue-based.
A short description of series [2]: Lipophilicity, log P by HPLC method. Conditions: octanol/water.
A short description of series [3]: Chemical stability in 0.01 mM phosphate buffered saline assessed as purity of parent compound after 1 hr by HPLC analysis. The format is physicochemical. The note with it: read-out: Activity. The procedure, abridged: (§1)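 Test compound incubated in phosphate buffered saline at 37 °C. Parent compound decomposition followed over time by HPLC.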
Series [4] in a line: Chemical stability in 0.01 mM phosphate buffered saline assessed as purity of parent compound after 2 hrs by HPLC analysis. In kind it is physicochemical. Conditions: read-out: Activity. The essentials:
as §1

Series [5] in a line: Chemical stability in 0.01 mM phosphate buffered saline assessed as purity of parent compound after 4 hrs by HPLC analysis. Conditions: read-out: Activity. The format is physicochemical. The essentials: as §1
Series [6] is described as follows: Chemical stability in 0.01 mM phosphate buffered saline assessed as purity of parent compound after 6 hrs by HPLC analysis. The format is physicochemical. The note with it: read-out: Activity. The procedure, abridged: as §1
Series [7] in a line: Chemical stability in 0.01 mM phosphate buffered saline assessed as purity of parent compound after 24 hrs by HPLC analysis. The format is physicochemical. The note with it: read-out: Activity. The procedure, abridged:
as §1

Chain of Translocator protein (P16257 whole entry, looked up): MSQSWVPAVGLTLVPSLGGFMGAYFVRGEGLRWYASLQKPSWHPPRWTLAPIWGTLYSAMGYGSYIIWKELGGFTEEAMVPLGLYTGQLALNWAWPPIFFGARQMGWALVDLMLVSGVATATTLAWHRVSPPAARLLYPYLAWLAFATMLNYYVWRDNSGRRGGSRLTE

Regarding `CN(Cc1cccc(I)c1)C(=O)c1cc(-c2ccc(F)cc2)c2ccccc2n1`, the Ki (commonly a measure of affinity in units of concentration, obtained from inhibition or displacement) in series [1] was above 1000 nM. Moreover, in series [2], the logP (usually the decadic logarithm of the partition coefficient of the neutral form, usually between octanol and water) worked out at 5.16.

Molecule `Cc1c(C(=O)N(C)Cc2ccc(I)cc2)nc2ccccc2c1-c1ccccc1` displayed a Ki in series [1] above 1000 nM. In addition, in series [2], the logP worked out at 5.12.

As for `CN(CCc1ccccc1)C(=O)c1nc2ccccc2c(-c2ccccc2)c1CI`, in series [1], affinity was put at a Ki of 411 nM. In series [2], this molecule registered a logP of 5.41.

Consider `CCN(CC)C(=O)c1nc2ccccc2c(-c2ccccc2)c1CI`, for which the remaining at 1 h in series [3] came out at 96%. Also, the remaining at 2 h in series [4] stood at 96%. In addition, the remaining at 4 h in series [5] was 94%. Moreover, the remaining at 6 h in series [6] was determined as 94%. Moreover, in series [7], the remaining at 24 h stood at 79%.

For the molecule `CCC(C)N(C)C(=O)c1cc2ccccc2c(-c2ccccc2Cl)n1` (configuration not stated) [PK-11195], in series [2], the logP worked out at 3.85.
